How the values were obtained:
[1] = system: Rhizoctonia solani; assay: Antifungal activity against Rhizoctonia solani AG-4 assessed as inhibition of colony size at 100 ppm at 27 degC measured after 48 hr; type: functional; conditions: AG-4, 48 h
Method in brief: (§1)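 R. solani AG-4 RST-04 was kept on PDA slants. Samples were dissolved in distilled water, with distilled water as the control. Growth was on PDA plates at 27 °C for 48 h. Colony size was measured as mean ± SE (n = 8). Inhibition % = [(control colony size − treatment colony size)/control colony size] × 100. Groups were compared by Duncan's multiple-range test (p = 0.05).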

[2] = system: Rhizoctonia solani; assay: Antifungal activity against Rhizoctonia solani AG-4 assessed as inhibition of colony size at 30 ppm at 27 degC measured after 48 hr; type: functional; conditions: AG-4, 48 h; method in brief: as §1
[3] = system: Rhizoctonia solani; assay: Antifungal activity against Rhizoctonia solani AG-4 assessed as inhibition of colony size at 60 ppm at 27 degC measured after 48 hr; type: functional; conditions: AG-4, 48 h; method in brief: as §1
[4] = system: Rhizoctonia solani; assay: Antifungal activity against Rhizoctonia solani AG-4 assessed as inhibition of mycelial growth at 27 degC measured after 48 hr; type: functional, organism-based
[5] = system: Rhizoctonia solani; assay: Antifungal activity against Rhizoctonia solani AG-4 assessed as inhibition of colony size at 10 ppm at 27 degC measured after 48 hr; type: functional; conditions: AG-4, 48 h; method in brief: as §1
[6] = system: Rhizoctonia solani; assay: Antifungal activity against Rhizoctonia solani AG-4 assessed as inhibition of colony size at 125 ppm at 27 degC measured after 48 hr; type: functional; conditions: AG-4, 48 h; method in brief: as §1
[7] = system: Rhizoctonia solani; assay: Antifungal activity against Rhizoctonia solani AG-4 assessed as inhibition of colony size at 0.25 ppm at 27 degC measured after 48 hr; type: functional; conditions: AG-4, 48 h
Method in brief: (§2)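 R. solani AG-4 RST-04 was grown on potato dextrose agar plates at 27 °C for 48 h, with the reference fungicide tested across 0.25-250 ppm. Samples were dissolved in distilled water, and plates given distilled water alone served as control. Colony size was read as the mean of n = 8. Inhibition (%) = [(control colony size − treated colony size)/control colony size] × 100.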

[8] = system: Rhizoctonia solani; assay: Antifungal activity against Rhizoctonia solani AG-4 assessed as inhibition of colony size at 2.5 ppm at 27 degC measured after 48 hr; type: functional; conditions: AG-4, 48 h; method in brief: as §2
[9] = system: Rhizoctonia solani; assay: Antifungal activity against Rhizoctonia solani AG-4 assessed as inhibition of colony size at 25 ppm at 27 degC measured after 48 hr; type: functional; conditions: AG-4, 48 h; method in brief: as §2
[10] = system: Rhizoctonia solani; assay: Antifungal activity against Rhizoctonia solani AG-4 assessed as inhibition of colony size at 250 ppm at 27 degC measured after 48 hr; type: functional; conditions: AG-4, 48 h; method in brief: as §2

Row | SMILES | inhibition at 100 ppm [1] | inhibition at 30 ppm [2] | inhibition at 60 ppm [3] | IC50 [4] | inhibition at 10 ppm [5] | inhibition at 125 ppm [6] | inhibition at 0.25 ppm [7] | inhibition at 2.5 ppm [8] | inhibition at 25 ppm [9] | inhibition at 250 ppm [10]
1 | C/C=C(/C)C(=O)O[C@H]1CC(C)(C)C[C@H]2C3=CC[C@@H]4[C@@]5(C)CC[C@H](O[C@@H]6O[C@H](C(=O)O)[C@@H](O)[C@H](O[C@@H]7OC[C@H](O)[C@H](O)[C@H]7O[C@@H]7O[C@H](CO)[C@@H](O)[C@H](O)[C@H]7O)[C@H]6O[C@@H]6O[C@H](CO)[C@H](O)[C@H](O)[C@H]6O)[C@@](C)(C=O)[C@@H]5CC[C@@]4(C)[C@]3(C)C[C@@H](O)[C@@]12CO [CAMELLIASAPONIN B1] | 63.4% | 46.8% | 56.5% | 55.7 ppm | 6.43% | – | – | – | – | –
2 | C[C@@H]1O[C@@H](OC[C@H]2O[C@@H](Oc3c(-c4ccc(O)cc4)oc4cc(O)cc(O)c4c3=O)[C@H](O[C@@H]3O[C@H](CO)[C@H](O)[C@H](O)[C@H]3O)[C@@H](O)[C@@H]2O)[C@H](O)[C@H](O)[C@H]1O [CAMELLIASIDE A] | – | – | – | > 125 ppm | – | -14.7% | – | – | – | –
3 | C[C@@H]1O[C@@H](OC[C@H]2O[C@@H](Oc3c(-c4ccc(O)cc4)oc4cc(O)cc(O)c4c3=O)[C@H](O[C@@H]3OC[C@@H](O)[C@H](O)[C@H]3O)[C@@H](O)[C@@H]2O)[C@H](O)[C@H](O)[C@H]1O [CAMELLIASIDE B] | – | – | – | > 125 ppm | – | -14.5% | – | – | – | –
4 | O=C(Nc1ccccc1)N(Cc1ccc(Cl)cc1)C1CCCC1 [PENCYCURON] | – | – | – | < 0.25 ppm | – | – | 66.6% | 73.6% | 83.9% | 81.9%
